From ChEMBL document CHEMBL1147939, “Synthesis and biological evaluation of new 3-substituted indole derivatives as potential anti-inflammatory and analgesic agents” (2007) come the findings set out here.

A word on the inhibition in vivo: it is the relative decrease from the control value, in per cent.

Structures are written as SMILES.

Assay type in all cases: functional
Experiment [1] relates to Mus musculus. Briefly: Antinociceptive activity in Swiss mouse assessed as inhibition of acetic-acid induced writhing at 70 mg/kg, po after 30 mins by Koster test relative to indomethacin. The method in brief:
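Acetic acid writhing in Swiss mice, six per group: 70 mg/kg orally in distilled water, 0.6% acetic acid ip 60 min later, writhes counted over 30 min. Potency is the ratio of % change to that of the indomethacin group (35 mg/kg).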

In experiment [2] the test system is Mus musculus. Briefly: Antiinflammatory activity in Swiss mouse assessed as inhibition of carrageenan-induced hind paw oedema at 70 mg/kg, po after 4 hrs relative to indomethacin. The method in brief: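 Carrageenan paw oedema in Swiss mice, six per group, 70 mg/kg orally in distilled water; 50 µL 1% carrageenan subplantar, paw measured at 0 and 4 h. Potency expressed as ratio of the compound's percentage change to that of the indomethacin group (35 mg/kg in 5% sodium bicarbonate).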
(In the carrageenan paw model, swelling and tenderness develop within hours.)

The subject of experiment [3] is Mus musculus. Description: Antinociceptive activity in Swiss mouse assessed as inhibition of acetic-acid induced writhing at 70 mg/kg, po after 30 mins by Koster test. Put shortly:
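Koster writhing test in Swiss mice (20–30 g), six per group. Oral dosing, test agents in distilled water, reference in 5% sodium bicarbonate. After 60 min, 0.6% acetic acid given ip (0.2 mL/mouse). Writhes counted over 30 min. % change versus saline control group. Mean ± SE; one-way ANOVA, Duncan's test.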
(In general: Writhing tests count abdominal constrictions after an irritant is injected.)

Experiment [4] has as its system Mus musculus. Briefly: Effect on thermal pain in Swiss mouse at 70 mg/kg, po after 1 hr by hot plate test. Put shortly: (§1)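 Hot-plate at 52 °C, 60 s cut-off, Swiss mice, six per group. Latency to paw licking or jumping recorded before and 1 h after oral dosing (test agents in distilled water, reference in 5% sodium bicarbonate). % change from basal latency. Mean ± SE; one-way ANOVA, Duncan's test.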
(Thermal pain tests record how soon the animal reacts.)

For experiment [5], the system named is Mus musculus. Briefly: Effect on thermal pain in Swiss mouse at 70 mg/kg, po after 1 hr by hot plate test relative to indomethacin. Also on record: unit not given here. Put shortly:
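Hot-plate at 52 °C (60 s cut-off), Swiss mice, six per group. Latency to licking or jumping measured before and 1 h after 70 mg/kg orally. Potency is the ratio of % change from basal to that of the indomethacin group (35 mg/kg).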

Experiment [6] relates to Mus musculus. Description: Antiinflammatory activity in Swiss mouse assessed as inhibition of carrageenan-induced hind paw oedema at 70 mg/kg, po after 4 hrs. The method in brief: (§2)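 Swiss mice (20–30 g), six per group; oral dosing, test agents in distilled water, reference in 5% sodium bicarbonate, saline controls. Oedema induced by subplantar injection of 50 µL 1% carrageenan in saline into right hind paw. Paw size measured before and 4 h after carrageenan. % oedema inhibition calculated versus saline control group's % oedema formation. Mean ± SE; one-way ANOVA, Duncan's test.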

For experiment [7], the system named is Mus musculus. Description: Effect on thermal pain in Swiss mouse at 35 mg/kg, po after 1 hr by hot plate test. Put shortly:
as §1

The test system of experiment [8] is Mus musculus. Briefly: Antiinflammatory activity in Swiss mouse assessed as inhibition of carrageenan-induced hind paw oedema at 35 mg/kg, po after 4 hrs. Put shortly:
as §2

Experiment [9] concerns Mus musculus. Briefly: Antinociceptive activity in Swiss mouse assessed as inhibition of acetic-acid induced writhing at 35 mg/kg, […] by Koster test. On the set-up: scale not given: the % may be the effect or the level left. The conditions noted are these: route oral.

Turning to `CC(=O)C1=NN(c2ccccc2)/C(=C(\C#N)C(=O)c2c[nH]c3ccccc23)S1`, the Activity was 0.88 ratio to indomethacin with Mus musculus [1], 0.6 ratio (fold of indomethacin) with Mus musculus [2], 2.4% in the experiment on Mus musculus [4] and 0.1 with Mus musculus [5]. The “percent change in writhing count versus control” value (“percent change” for short) in the experiment with Mus musculus [3] was -71.6%. Moreover, in the experiment on Mus musculus [6], the inhibition in vivo at 70 mg/kg is -21.9%.
Turning to `N#C/C(=N\Nc1cc(-c2ccccc2)n[nH]1)C(=O)c1c[nH]c2ccccc12`, the Activity in the experiment with Mus musculus [1] was 0.77 ratio to indomethacin; in the experiment with Mus musculus [2], 0.4 ratio (fold of indomethacin); with Mus musculus [4], 28.3%; in the experiment on Mus musculus [5], 1.3. In the experiment with Mus musculus [3], the “percent change” value is on record as -62.5%. In the experiment with Mus musculus [6], the inhibition in vivo at 70 mg/kg is -13.1%.
`N#C/C(=N\Nc1nc2ccccc2[nH]1)C(=O)c1c[nH]c2ccccc12`: the Activity in the experiment with Mus musculus [1] is recorded as 0.78 ratio to indomethacin; with Mus musculus [2], 0.9 ratio (fold of indomethacin); in the experiment with Mus musculus [4] it was 8.6%; in the experiment with Mus musculus [5], 0.4. The “percent change” value in the experiment with Mus musculus [3] is -63.2%. In addition, the inhibition in vivo at 70 mg/kg in the experiment with Mus musculus [6] is -25.5%.
In the case of `N#C/C(C(=O)c1c[nH]c2ccccc12)=C(\S)Nc1ccccc1`, the Activity in the experiment on Mus musculus [1] is 0.79 ratio to indomethacin; with Mus musculus [2], 0.9 ratio (fold of indomethacin); in the experiment on Mus musculus [4] it was 24.2%; in the experiment on Mus musculus [5], 1.1. For the same compound, the “percent change” value with Mus musculus [3] was -64.1%. Also, the inhibition in vivo at 70 mg/kg in the experiment on Mus musculus [6] is -28%.
In the case of `N#C/C(C(=O)c1c[nH]c2ccccc12)=C1/SCC(=O)N1c1ccccc1`, the Activity in the experiment on Mus musculus [1] is reported as 0.75 ratio to indomethacin; in the experiment on Mus musculus [2] it was 0.3 ratio (fold of indomethacin); with Mus musculus [4], 76.5%; with Mus musculus [5], 3.4. In addition, the “percent change” value with Mus musculus [3] was -60.9%. In the experiment with Mus musculus [6], the inhibition in vivo at 70 mg/kg was -7.7%.
As for `CCOC(=O)C1=NN(c2ccccc2)/C(=C(\C#N)C(=O)c2c[nH]c3ccccc23)S1`, the Activity in the experiment with Mus musculus [1] is on record as 0.76 ratio to indomethacin; with Mus musculus [2], 0.2 ratio (fold of indomethacin); in the experiment with Mus musculus [4], 9.6%; with Mus musculus [5] it was 0.4. Moreover, the “percent change” value in the experiment with Mus musculus [3] is -61.7%. Besides, in the experiment on Mus musculus [6], the inhibition in vivo at 70 mg/kg was -5.5%.
Take `CCOC(=O)C1=NN(c2ccc(C)cc2)/C(=C(\C#N)C(=O)c2c[nH]c3ccccc23)S1`: the Activity in the experiment with Mus musculus [1] is 0.96 ratio to indomethacin; in the experiment with Mus musculus [2] it was 0.4 ratio (fold of indomethacin); in the experiment with Mus musculus [4], 11.4%; in the experiment with Mus musculus [5], 0.5. Besides, the “percent change” value in the experiment with Mus musculus [3] was -77.5%. In addition, in the experiment with Mus musculus [6], the inhibition in vivo at 70 mg/kg was -11.5%.
`CCOC(=O)C1=NN(c2ccc(Cl)cc2)/C(=C(\C#N)C(=O)c2c[nH]c3ccccc23)S1`: the Activity is 0.9 ratio to indomethacin with Mus musculus [1], 0.6 ratio (fold of indomethacin) in the experiment with Mus musculus [2], 9.9% in the experiment on Mus musculus [4] and 0.4 in the experiment on Mus musculus [5]. For the same compound, the “percent change” value in the experiment on Mus musculus [3] is -76%. In addition, the inhibition in vivo at 70 mg/kg in the experiment with Mus musculus [6] is -19.1%.
With `CC(=O)c1sc(Nc2ccccc2)c(C#N)c1-c1c[nH]c2ccccc12`, the Activity with Mus musculus [1] is on record as 0.85 ratio to indomethacin; with Mus musculus [2], 1.5 ratio (fold of indomethacin); in the experiment on Mus musculus [4], 11.2%; in the experiment on Mus musculus [5], 0.5. The “percent change” value in the experiment on Mus musculus [3] is recorded as -68.6%. For the same compound, the inhibition in vivo at 70 mg/kg with Mus musculus [6] is -44.4%.
For `CC(=O)C1=NN(c2ccc(C)cc2)/C(=C(\C#N)C(=O)c2c[nH]c3ccccc23)S1`, the Activity in the experiment on Mus musculus [1] is listed as 0.7 ratio to indomethacin; with Mus musculus [2], 1.1 ratio (fold of indomethacin); with Mus musculus [4], 21%; in the experiment with Mus musculus [5] it was 0.9. For the same compound, the “percent change” value with Mus musculus [3] is -57.8%. For the same compound, the inhibition in vivo at 70 mg/kg in the experiment with Mus musculus [6] was -32.7%.
Turning to `CC(=O)C1=NN(c2ccc(Cl)cc2)/C(=C(\C#N)C(=O)c2c[nH]c3ccccc23)S1`, the Activity in the experiment with Mus musculus [1] is on record as 0.57 ratio to indomethacin; with Mus musculus [2], 0.5 ratio (fold of indomethacin); in the experiment on Mus musculus [4], 69.6%; in the experiment with Mus musculus [5], 3.1. In addition, in the experiment on Mus musculus [3], the “percent change” value is listed as -45.7%. Besides, the inhibition in vivo at 70 mg/kg in the experiment on Mus musculus [6] is -15%.
On to `N#C/C(C(=O)c1c[nH]c2ccccc12)=C1/SC(c2ccccc2)=NN1c1ccccc1`, for which the Activity is 0.4 ratio to indomethacin with Mus musculus [1], 0.9 ratio (fold of indomethacin) in the experiment with Mus musculus [2], 27.3% in the experiment with Mus musculus [4] and 1.2 in the experiment on Mus musculus [5]. Besides, the “percent change” value in the experiment with Mus musculus [3] is on record as -35.3%. In addition, the inhibition in vivo at 70 mg/kg in the experiment with Mus musculus [6] is -31%.
`COc1ccc2c(c1)c(CC(=O)O)c(C)n2C(=O)c1ccc(Cl)cc1` [INDOMETHACIN]: the Activity in the experiment with Mus musculus [7] is listed as 22.6%; in the experiment on Mus musculus [9], -80.7%. For the same compound, the inhibition in vivo at 35 mg/kg in the experiment on Mus musculus [8] is -29.9%.
